From PMC11001196 (Microbial Biotechnology, 2024)
Like-named read-outs stand apart in the source and are kept apart here. One block for each compound: values may come before it.

Assays:
[1] = tested on: FS6; assay: spectrophotometric kinetics, Lineweaver-Burk; assay type: biochemical, metagenome; settings: pH 5.5, 25 °C, HAM poly-buffer
Method in brief: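 Purified metagenome-derived acid phosphatase (imidazole-gradient eluted, dialysed into MES/HEPES/acetate buffer with 150 mM NaCl) at 0.1-1 µM in 0.1 mL HAM poly-buffer (40 mM HEPES, 40 mM acetic acid, 40 mM MES). […] at 0 to 0.22 mM; hydrolysis followed spectrophotometrically. Vmax and Km derived from Michaelis–Menten analysis and Lineweaver–Burk double-reciprocal plots.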

[2] = target: FS6 acid phosphatase (class C acid phosphatase, histidine-tagged recombinant FS6); assay: AUC

- Km ([1]; read-out: AMP-5’ / Km): 180 ± 70 µM
Compound: Nc1ncnc2c1ncn2[C@@H]1O[C@H](COP(=O)(O)O)[C@@H](O)[C@H]1O [adenosine 5'-monophosphate]

- Km ([1]; read-out: GMP-5’ / Km): 220 ± 20 µM
Compound: Nc1nc2c(ncn2[C@@H]2O[C@H](COP(=O)(O)O)[C@@H](O)[C@H]2O)c(=O)[nH]1 [guanosine 5'-monophosphate]

Further lines, the compound ahead of its results:

Compound: O=[N+]([O-])c1ccc(OP(=O)(O)O)cc1 [p-nitrophenyl phosphate]
- Km ([1]; read-out: pNPP / Km): 40 ± 10 µM

Compound: O=c1ccn([C@@H]2O[C@H](COP(=O)(O)O)[C@@H](O)[C@H]2O)c(=O)[nH]1 [uridine 5'-monophosphate]
- Km ([1]; read-out: UMP-5’ / Km): 180 ± 130 µM

Compound: FS6 acid phosphatase (class C acid phosphatase, histidine-tagged recombinant FS6) (enzyme)
- stoichiometry N [2]: 10
